Converted amounts (≈) assume the structure as drawn. The source made the active and inactive calls. No cut-off for these calls is given here.
Experiments:
Assay type in all cases: functional
Staphylococcus aureus [1] = experiment: Antibacterial activity against Staphylococcus aureus ATCC 12600 at 10 mg/disc after 48 hrs by disc-diffusion method
Outline: (§1)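 Disc diffusion per Bauer method under NCCLS conditions on nutrient agar/Mueller-Hinton agar. Compound dissolved in sterile DMSO at 10 mg/mL, filtered 0.2 µm, stored frozen at -15 °C; 10 mg/disc in DMSO applied. DMSO control. Inhibition zone diameter measured in mm after 48 h incubation at 28 °C.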

Aspergillus flavus [2] = experiment: Antifungal activity against Aspergillus flavus ATCC 11495 after 24 hrs by microdilution technique
Staphylococcus aureus [3] = experiment: Antibacterial activity against Staphylococcus aureus ATCC 12600 after 24 hrs by microdilution technique
Outline: (§2)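 MIC by agar microdilution on Mueller-Hinton agar per NCCLS 1997. Bacteria subcultured overnight at 37 °C on MHA, Candida on SDA at 35 °C for 24-48 h, each passaged at least twice. Incubated 37 °C in humid chamber, read after 24 h.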

Escherichia coli [4] = experiment: Antibacterial activity against Escherichia coli ATCC 11775 after 24 hrs by microdilution technique; outline: as §2
Candida albicans [5] = experiment: Antifungal activity against Candida albicans ATCC 26555 after 24 hrs by microdilution technique; outline: as §2
Escherichia coli [6] = experiment: Antibacterial activity against Escherichia coli ATCC 11775 at 10 mg/disc after 48 hrs by disc-diffusion method; outline: as §1
Aspergillus flavus [7] = experiment: Antifungal activity against Aspergillus flavus ATCC 11495 at 10 mg/disc after 48 hrs by disc-diffusion method; outline: as §1
Candida albicans [8] = experiment: Antifungal activity against Candida albicans ATCC 26555 at 10 mg/disc after 48 hrs by disc-diffusion method; outline: as §1
Bacillus cereus [9] = experiment: Antibacterial activity against Bacillus cereus ATCC 14579 after 24 hrs by microdilution technique; outline: as §2
Bacillus cereus [10] = experiment: Antibacterial activity against Bacillus cereus ATCC 14579 at 10 mg/disc after 48 hrs by disc-diffusion method; outline: as §1

SMILES | diameter of the inhibition zone (DIZ) (Staphylococcus aureus [1]) | MIC (Aspergillus flavus [2]) | MIC (Staphylococcus aureus [3]; ATCC 12600, 24 h) [µg/mL] | MIC (Escherichia coli [4]; DSM 30083 = JCM 1649) | MIC (Candida albicans [5]) | diameter of the inhibition zone (DIZ) (Escherichia coli [6]; DSM 30083 = JCM 1649) | diameter of the inhibition zone (DIZ) (Aspergillus flavus [7]) | diameter of the inhibition zone (DIZ) (Candida albicans [8]) | MIC (Bacillus cereus [9]) | diameter of the inhibition zone (DIZ) (Bacillus cereus [10]) | MIC (Aspergillus flavus [2]; ATCC 11495, 24 h) [µg/mL] | MIC (Escherichia coli [4]; DSM 30083 = JCM 1649, 24 h) [µg/mL] | MIC (Candida albicans [5]; ATCC 26555, 24 h) [µg/mL] | diameter of the inhibition zone (DIZ) (Escherichia coli [6]) [mm] | MIC (Bacillus cereus [9]; ATCC 14579, 24 h) [µg/mL] | MIC (Staphylococcus aureus [3])
N#Cc1c(-c2ccc(Br)cc2)[nH]c(=S)n2c(=O)[nH]nc12 | 11 mm | inactive | 64 (≈ 184 µM) | inactive | inactive | inactive | inactive | inactive | inactive | inactive |  |  |  |  |  | 
Cc1nc2c(C#N)c(-c3ccc(Br)cc3)[nH]c(=S)n2n1 | 7 mm |  | 128 (≈ 370 µM) |  |  |  | 7 mm | 8 mm |  | 6 mm | 256 (≈ 739 µM) | 128 (≈ 370 µM) | 128 (≈ 370 µM) | 6 | 128 (≈ 370 µM) | 
Cc1cc(C)n(-c2nc(=S)[nH]c(-c3ccc(F)cc3)c2C#N)n1 | 13 mm | inactive | 32 (≈ 98.3 µM) |  | inactive |  | inactive | inactive |  | 12 mm |  | 32 (≈ 98.3 µM) |  | 11 | 32 (≈ 98.3 µM) | 
N#Cc1c(-c2ccc(Br)cc2)[nH]c(=S)n2c(=S)[nH]nc12 | inactive | inactive |  |  |  |  | inactive | 12 mm |  | 10 mm |  | 64 (≈ 176 µM) | 32 (≈ 87.9 µM) | 11 | 64 (≈ 176 µM) | inactive
COc1cc(-c2[nH]c(=S)n3cnnc3c2C#N)cc(OC)c1OC | 21 mm |  | 16 (≈ 46.6 µM) |  |  |  | 18 mm | 17 mm |  | 18 mm | 16 (≈ 46.6 µM) | 16 (≈ 46.6 µM) | 16 (≈ 46.6 µM) | 13 | 16 (≈ 46.6 µM) | 
N#Cc1c(-c2ccc(F)cc2)[nH]c(=S)n2c(=S)[nH]nc12 | inactive | inactive |  |  |  |  | inactive | 12 mm |  | 11 mm |  | 64 (≈ 211 µM) | 32 (≈ 105 µM) | 11 | 64 (≈ 211 µM) | inactive
COc1cc(-c2[nH]c(=S)n3c(=S)[nH]nc3c2C#N)cc(OC)c1OC | inactive | inactive |  |  |  |  | inactive | 12 mm |  | 11 mm |  | 64 (≈ 170 µM) | 32 (≈ 85.2 µM) | 10 | 64 (≈ 170 µM) | inactive
N#Cc1c(-c2ccc(F)cc2)[nH]c(=S)n2nnnc12 | 15 mm | inactive | 16 (≈ 58.8 µM) |  | inactive |  | inactive | inactive |  | 15 mm |  | 32 (≈ 118 µM) |  | 13 | 32 (≈ 118 µM) | 
N#Cc1c(N/N=C/c2ccc(F)cc2)nc(=S)[nH]c1-c1ccc(F)cc1 | 19 mm |  | 32 (≈ 87.1 µM) |  |  |  | 14 mm | 15 mm |  | 16 mm | 32 (≈ 87.1 µM) | 32 (≈ 87.1 µM) | 32 (≈ 87.1 µM) | 12 | 32 (≈ 87.1 µM) | 
COc1cc(-c2[nH]c(=S)n3nc(C)nc3c2C#N)cc(OC)c1OC | 6 mm |  | 128 (≈ 358 µM) |  |  |  | 7 mm | 8 mm |  | 6 mm | 256 (≈ 716 µM) | 128 (≈ 358 µM) | 128 (≈ 358 µM) | 7 | 128 (≈ 358 µM) | 
COc1cc(-c2[nH]c(=S)n3ncnc3c2C#N)cc(OC)c1OC | 7 mm |  | 128 (≈ 373 µM) |  |  |  | 7 mm | 8 mm |  | 5 mm | 256 (≈ 746 µM) | 128 (≈ 373 µM) | 128 (≈ 373 µM) | 6 | 128 (≈ 373 µM) | 
COc1cc(-c2[nH]c(=S)nc(N/N=C/c3ccc(F)cc3)c2C#N)cc(OC)c1OC | 19 mm |  | 32 (≈ 72.8 µM) |  |  |  | 15 mm | 16 mm |  | 17 mm | 32 (≈ 72.8 µM) | 32 (≈ 72.8 µM) | 32 (≈ 72.8 µM) | 12 | 32 (≈ 72.8 µM) | 
Cc1cc(C)n(-c2nc(=S)[nH]c(-c3ccc(Br)cc3)c2C#N)n1 | 12 mm | inactive | 32 (≈ 82.8 µM) |  | inactive |  | inactive | inactive |  | 12 mm |  | 32 (≈ 82.8 µM) |  | 11 | 32 (≈ 82.8 µM) | 
N#Cc1c(-c2ccc(Br)cc2)[nH]c(=S)n2ncnc12 | 6 mm |  | 128 (≈ 385 µM) |  |  |  | 7 mm | 8 mm |  | 5 mm | 256 (≈ 771 µM) | 128 (≈ 385 µM) | 128 (≈ 385 µM) | 7 | 128 (≈ 385 µM) | 
N#Cc1c(-c2ccc(F)cc2)[nH]c(=S)n2ncnc12 | 7 mm |  | 128 (≈ 472 µM) |  |  |  | 7 mm | 8 mm |  | 6 mm | 256 (≈ 944 µM) | 128 (≈ 472 µM) | 128 (≈ 472 µM) | 8 | 128 (≈ 472 µM) | 
COc1cc(-c2[nH]c(=S)n3nnnc3c2C#N)cc(OC)c1OC | 14 mm | inactive | 16 (≈ 46.5 µM) |  | inactive |  | inactive | inactive |  | 12 mm |  | 32 (≈ 92.9 µM) |  | 12 | 32 (≈ 92.9 µM) | 
COc1ccc(/C=N/Nc2nc(=S)[nH]c(-c3ccc(Br)cc3)c2C#N)cc1 | 18 mm |  | 32 (≈ 72.7 µM) |  |  |  | 14 mm | 16 mm |  | 16 mm | 32 (≈ 72.7 µM) | 32 (≈ 72.7 µM) | 32 (≈ 72.7 µM) | 12 | 32 (≈ 72.7 µM) | 
Cc1nc2c(C#N)c(-c3ccc(F)cc3)[nH]c(=S)n2n1 | 7 mm |  | 128 (≈ 449 µM) |  |  |  | 7 mm | 8 mm |  | 5 mm | 256 (≈ 897 µM) | 128 (≈ 449 µM) | 128 (≈ 449 µM) | 7 | 128 (≈ 449 µM) | 
N#Cc1c(-c2ccc(Br)cc2)[nH]c(=S)n2nnnc12 | 14 mm | inactive | 16 (≈ 48 µM) |  | inactive |  | inactive | inactive |  | 13 mm |  | 32 (≈ 96 µM) |  | 12 | 32 (≈ 96 µM) | 
N#Cc1c(-c2ccc(Br)cc2)[nH]c(=S)n2c(=O)c(=O)[nH]nc12 | 13 mm |  | 32 (≈ 85.1 µM) | inactive | inactive | inactive | 17 mm | inactive | inactive | inactive | 16 (≈ 42.5 µM) |  |  |  |  | 
N#Cc1c(-c2ccc(F)cc2)[nH]c(=S)n2cnnc12 | 22 mm |  | 16 (≈ 59 µM) |  |  |  | 19 mm | 18 mm |  | 19 mm | 16 (≈ 59 µM) | 16 (≈ 59 µM) | 16 (≈ 59 µM) | 14 | 16 (≈ 59 µM) | 
N#Cc1c(NN)nc(=S)[nH]c1-c1ccc(Br)cc1 | 13 mm | inactive | 64 (≈ 199 µM) |  | inactive |  | inactive | inactive |  | 11 mm |  | 64 (≈ 199 µM) |  | 11 | 64 (≈ 199 µM) | 

Reference: ChEMBL document CHEMBL2434844, “Synthesis, antimicrobial, antioxidant activities of novel 6-aryl-5-cyano thiouracil derivatives” (Eur J Med Chem, 2013)
